Published values of several laboratories.
Protocols differ between the studies behind these lines.
Signal transducer and activator of transcription 6 SH2: Signal transducer and activator of transcription 6, SH2 (Homo sapiens, UniProt P42226)
DRD4: D(4) dopamine receptor (DRD4, Homo sapiens, UniProt P21917)
ABHD6: Monoacylglycerol lipase ABHD6 (ABHD6, Homo sapiens, UniProt Q9BV23)
Oprm1: Mu-type opioid receptor (Oprm1, Rattus norvegicus, UniProt P33535)

With `O=C(COc1ccc2cc(C(=O)Nc3ccccc3)ccc2c1)NCc1ccc(OP(=O)(O)O)c(OP(=O)(O)O)c1` the IC50 was 7170 nM (Signal transducer and activator of transcription 6 SH2; ligand displacement, FP).
`CC(=O)c1c(O)c(C)c(O)c(Cc2c(O)c3c(c(C(=O)/C=C/c4ccccc4)c2O)OC(C)(C)C=C3)c1O` gave an IC50 of > 50000 nM (Protein-glutamine gamma-glutamyltransferase (TGM2, Homo sapiens, UniProt P21980); enzyme activity, inhibitor).
`COc1ccccc1OCCNCC(O)COc1cccc2[nH]c3ccccc3c12` (centres unmarked) gave an IC50 of 20 nM (DRD4; ligand displacement, radioligand).
`CN(C(=O)Oc1nsnc1N1CCCCC1)c1ccc(F)cc1` gave an IC50 of 78 nM (ABHD6; enzyme activity, inhibitor, fluorescence; lysate).
For `C=CCOC(Cn1ccnc1)c1ccc(Cl)cc1Cl` (centres unmarked), the IC50 was 60000 to 70000 nM (Pleiotropic ABC efflux transporter of multiple drugs (PDR5, Saccharomyces cerevisiae S288c, UniProt P33302); transporter uptake, inhibitor).
For `O=P(O)(O)Oc1ccccc1OP(=O)(O)O`, the IC50 was 36000 nM (Signal transducer and activator of transcription 6 SH2; ligand displacement, FP).
The IC50 of `COc1cccc(N(C)C(=O)Oc2nsnc2N2CCCCC2)c1` is reported as 195 nM (ABHD6; enzyme activity, inhibitor, fluorescence; lysate).
`CCN(CC)Cc1cc(Nc2ccnc3cc(Cl)ccc23)ccc1O` has an IC50 of ≥ 250000 nM (Genome polyprotein, protease (Dengue virus type 2, UniProt P14340); enzyme activity, inhibitor).
With `C[C@@H](NC(=O)[C@@H](N)Cc1ccc(O)cc1)C(=O)NCCC(=O)N[C@@H](Cc1ccccc1)C(=O)NNC(=O)[C@H](Cc1ccccc1)NC(=O)CCNC(=O)[C@@H](C)NC(=O)[C@@H](N)Cc1ccc(O)cc1` the IC50 was 380 nM (Oprm1; ligand displacement, radioligand).
`CN(C(=O)Oc1nsnc1N1CCCCC1)c1ccc(Cl)cc1` gave an IC50 of 407 nM (ABHD6; enzyme activity, inhibitor, fluorescence; lysate).
`COc1cc2c(cc1OC)C(=O)C(CC1CCN(Cc3ccccc3)CC1)C2` (centres unmarked) gave an IC50 of 824 nM (DRD4; ligand displacement, radioligand).
The IC50 of `CN(C(=O)Oc1nsnc1N1CCCCC1)c1cccc(-c2ccccc2)c1` is reported as 910 nM (ABHD6; enzyme activity, inhibitor, fluorescence; lysate).
For `C[C@@H](NC(=O)[C@@H](N)Cc1ccc(O)cc1)C(=O)NCC(=O)N[C@H](CC(=O)NNC(=O)C[C@H](Cc1ccccc1)NC(=O)CNC(=O)[C@@H](C)NC(=O)[C@@H](N)Cc1ccc(O)cc1)Cc1ccccc1`, the IC50 was 2.29 nM (Oprm1; ligand displacement, radioligand).
For `C[C@H](N)Cn1ncc2ccc3c(c21)CCCO3`, the IC50 was 10800 nM (5-hydroxytryptamine receptor 5A (HTR5A, Homo sapiens, UniProt P47898); ligand displacement, radioligand).
